Values after ≈ are worked out from the molar mass of the structure shown.
Tests used:
Type in all cases: functional
Human rhinovirus sp. [1] = assay: Concentration inhibiting 50% of the serotypes tested to 50% of the viral concentration of untreated controls following 72 hr of exposure
In short: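 Tissue culture infectious dose (TCID50) assay against a panel of 10 human rhinovirus serotypes. For each serotype, the viral concentration was compared with untreated controls after 72 h of compound exposure. MIC50 is the compound concentration at which half of the serotypes tested are reduced to 50% of the untreated-control viral concentration.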

Human rhinovirus sp. [2] = assay: Minimum inhibitory concentration on HRV serotype 9
In short: (§1)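 Tested in a tissue culture infectious dose (TCID50) assay with 72 h compound exposure. Activity is read as the concentration that holds virus to 50% of the titer of untreated controls.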

Human rhinovirus sp. [3] = assay: Minimum inhibitory concentration on HRV serotype 68
Human rhinovirus sp. [4] = assay: Minimum inhibitory concentration on HRV serotype 35
Human rhinovirus sp. [5] = assay: Minimum inhibitory concentration on HRV serotype 56
Human rhinovirus sp. [6] = assay: Minimum inhibitory concentration on HRV serotype 21
Human rhinovirus sp. [7] = assay: Minimum inhibitory concentration on HRV serotype 67
Human rhinovirus sp. [8] = assay: Minimum inhibitory concentration on HRV serotype 16
Human rhinovirus sp. [9] = assay: Minimum inhibitory concentration on HRV serotype 82; in short: as §1
Human rhinovirus sp. [10] = assay: Minimum inhibitory concentration on HRV serotype 24
Human rhinovirus sp. [11] = assay: Minimum inhibitory concentration on HRV serotype 90; in short: as §1
Human rhinovirus sp. [12] = assay: Minimum inhibitory concentration on HRV serotype 83; in short: as §1
Human rhinovirus sp. [13] = assay: Minimum inhibitory concentration on HRV serotype 1B
Human rhinovirus sp. [14] = assay: Minimum inhibitory concentration on HRV serotype 38
Human rhinovirus sp. [15] = assay: Minimum inhibitory concentration on HRV serotype 46
Human rhinovirus sp. [16] = assay: Minimum inhibitory concentration on HRV serotype 81; in short: as §1
Human rhinovirus sp. [17] = assay: Minimum inhibitory concentration on HRV serotype 32
Human rhinovirus sp. [18] = assay: Minimum inhibitory concentration on HRV serotype 33
Human rhinovirus sp. [19] = assay: Minimum inhibitory concentration on HRV serotype 57
Human rhinovirus sp. [20] = assay: Minimum inhibitory concentration on HRV serotype 30
Human rhinovirus sp. [21] = assay: Minimum inhibitory concentration on HRV serotype 75
Human rhinovirus sp. [22] = assay: Minimum inhibitory concentration on HRV serotype 92; in short: as §1
Human rhinovirus sp. [23] = assay: Minimum inhibitory concentration on HRV serotype 58
Human rhinovirus sp. [24] = assay: Minimum inhibitory concentration on HRV serotype 47
Human rhinovirus sp. [25] = assay: Minimum inhibitory concentration on HRV serotype 61
Human rhinovirus sp. [26] = assay: Minimum inhibitory concentration on HRV serotype 23
Human rhinovirus sp. [27] = assay: Minimum inhibitory concentration on HRV serotype 73
Human rhinovirus sp. [28] = assay: Minimum inhibitory concentration on HRV serotype 64
Human rhinovirus sp. [29] = assay: Minimum inhibitory concentration on HRV serotype 79; in short: as §1
Human rhinovirus sp. [30] = assay: Minimum inhibitory concentration on HRV serotype 34
Human rhinovirus sp. [31] = assay: Minimum inhibitory concentration on HRV serotype 22
Human rhinovirus sp. [32] = assay: Minimum inhibitory concentration on HRV serotype 28
Human rhinovirus sp. [33] = assay: Minimum inhibitory concentration on HRV serotype 71
Human rhinovirus sp. [34] = assay: Minimum inhibitory concentration on HRV serotype 51
Human rhinovirus sp. [35] = assay: Minimum inhibitory concentration on HRV serotype 20
Human rhinovirus sp. [36] = assay: Minimum inhibitory concentration on HRV serotype 40
Human rhinovirus sp. [37] = assay: Minimum inhibitory concentration on HRV serotype 80; in short: as §1
Human rhinovirus sp. [38] = assay: Minimum inhibitory concentration on HRV serotype 11
Human rhinovirus sp. [39] = assay: Minimum inhibitory concentration on HRV serotype 44
Human rhinovirus sp. [40] = assay: Minimum inhibitory concentration on HRV serotype 76; in short: as §1
Human rhinovirus sp. [41] = assay: Minimum inhibitory concentration on HRV serotype 55
Human rhinovirus sp. [42] = assay: Minimum inhibitory concentration on HRV serotype 63
Human rhinovirus sp. [43] = assay: Minimum inhibitory concentration on HRV serotype 88; in short: as §1
Human rhinovirus sp. [44] = assay: Minimum inhibitory concentration on HRV serotype T39; in short: as §1
Human rhinovirus sp. [45] = assay: Minimum inhibitory concentration on HRV serotype 89; in short: as §1
Human rhinovirus sp. [46] = assay: Minimum inhibitory concentration on HRV serotype 49
Human rhinovirus sp. [47] = assay: Minimum inhibitory concentration on HRV serotype 96; in short: as §1
Human rhinovirus sp. [48] = assay: Minimum inhibitory concentration on HRV serotype 84; in short: as §1
Human rhinovirus sp. [49] = assay: Minimum inhibitory concentration on HRV serotype 15
Human rhinovirus sp. [50] = assay: Minimum inhibitory concentration on HRV serotype 36
Human rhinovirus sp. [51] = assay: Minimum inhibitory concentration on HRV serotype 7
Human rhinovirus sp. [52] = assay: Minimum inhibitory concentration on HRV serotype 2
Human rhinovirus sp. [53] = assay: Minimum inhibitory concentration on HRV serotype 25
Human rhinovirus sp. [54] = assay: Minimum inhibitory concentration on HRV serotype 100
Human rhinovirus sp. [55] = assay: Minimum inhibitory concentration on HRV serotype 78; in short: as §1
Human rhinovirus sp. [56] = assay: Minimum inhibitory concentration on HRV serotype 66
Human rhinovirus sp. [57] = assay: Minimum inhibitory concentration on HRV serotype 19
Human rhinovirus sp. [58] = assay: Minimum inhibitory concentration on HRV serotype 43
Human rhinovirus sp. [59] = assay: Minimum inhibitory concentration on HRV serotype 62
Human rhinovirus sp. [60] = assay: Minimum inhibitory concentration on HRV serotype 39
Human rhinovirus sp. [61] = assay: Minimum inhibitory concentration on HRV serotype 53
Human rhinovirus sp. [62] = assay: Minimum inhibitory concentration on HRV serotype 29
Human rhinovirus sp. [63] = assay: Minimum inhibitory concentration on HRV serotype 85; in short: as §1
Human rhinovirus sp. [64] = assay: Minimum inhibitory concentration on HRV serotype 1A
Human rhinovirus sp. [65] = assay: Minimum inhibitory concentration on HRV serotype 50

An MIC50 (Human rhinovirus sp. [1]) of 0.76 µM (≈ 0.278 µg/mL) was found for `Cc1cc(CCCOc2c(C)cc(-c3ccc([N+](=O)[O-])cc3)cc2C)on1` in this work.

An MIC50 (Human rhinovirus sp. [1]) of over 8.9 µM was found for `Cc1cc(CCCOc2c(C)cc(-c3cccc(C#N)c3)cc2C)on1` in this work.

An MIC50 (Human rhinovirus sp. [1]) of 0.16 µM (≈ 0.0572 µg/mL) was found for `Cc1cc(CCCOc2c(C)cc(-c3ccc(F)c(F)c3)cc2C)on1` in this work.

An MIC (Human rhinovirus sp. [2]) of 0.08 µg/mL (≈ 0.236 µM), an MIC (Human rhinovirus sp. [3]) of 0.009 µg/mL (≈ 0.0265 µM) and an MIC (Human rhinovirus sp. [4]) of 0.021 µg/mL (≈ 0.0619 µM) were found for `Cc1cc(CCCOc2c(C)cc(-c3ccc(F)cc3)cc2C)on1` in this work. The MIC (Human rhinovirus sp. [5]) was 0.038 µg/mL (≈ 0.112 µM), the MIC (Human rhinovirus sp. [6]) was 0.009 µg/mL (≈ 0.0265 µM) and the MIC (Human rhinovirus sp. [7]) was 0.118 µg/mL (≈ 0.348 µM). For the same compound, the MIC (Human rhinovirus sp. [8]) was 0.058 µg/mL (≈ 0.171 µM), the MIC (Human rhinovirus sp. [9]) was 0.187 µg/mL (≈ 0.551 µM) and the MIC (Human rhinovirus sp. [10]) was 0.036 µg/mL (≈ 0.106 µM). The MIC (Human rhinovirus sp. [11]) was 0.024 µg/mL (≈ 0.0707 µM), the MIC (Human rhinovirus sp. [12]) was 0.004 µg/mL (≈ 0.0118 µM) and the MIC (Human rhinovirus sp. [13]) was 0.024 µg/mL (≈ 0.0707 µM). The MIC (Human rhinovirus sp. [14]) was 0.015 µg/mL (≈ 0.0442 µM), the MIC (Human rhinovirus sp. [15]) was 0.058 µg/mL (≈ 0.171 µM) and the MIC (Human rhinovirus sp. [16]) was 0.125 µg/mL (≈ 0.368 µM). For the same compound, the MIC (Human rhinovirus sp. [17]) was 0.098 µg/mL (≈ 0.289 µM), the MIC (Human rhinovirus sp. [18]) was 0.019 µg/mL (≈ 0.056 µM) and the MIC (Human rhinovirus sp. [19]) was 0.024 µg/mL (≈ 0.0707 µM). It also gave an MIC (Human rhinovirus sp. [20]) of 0.028 µg/mL (≈ 0.0825 µM), an MIC (Human rhinovirus sp. [21]) of 0.037 µg/mL (≈ 0.109 µM) and an MIC (Human rhinovirus sp. [22]) of 0.014 µg/mL (≈ 0.0412 µM). For the same compound, the MIC (Human rhinovirus sp. [23]) was 0.013 µg/mL (≈ 0.0383 µM), the MIC (Human rhinovirus sp. [24]) was 0.021 µg/mL (≈ 0.0619 µM) and the MIC (Human rhinovirus sp. [25]) was 0.024 µg/mL (≈ 0.0707 µM). The MIC (Human rhinovirus sp. [26]) was 0.046 µg/mL (≈ 0.136 µM), the MIC (Human rhinovirus sp. [27]) was 0.049 µg/mL (≈ 0.144 µM) and the MIC (Human rhinovirus sp. [28]) was 0.07 µg/mL (≈ 0.206 µM). For the same compound, the MIC (Human rhinovirus sp. [29]) was 0.056 µg/mL (≈ 0.165 µM), the MIC (Human rhinovirus sp. [30]) was 0.02 µg/mL (≈ 0.0589 µM) and the MIC (Human rhinovirus sp. [31]) was 0.02 µg/mL (≈ 0.0589 µM). It also gave an MIC (Human rhinovirus sp. [32]) of 0.14 µg/mL (≈ 0.412 µM), an MIC (Human rhinovirus sp. [33]) of 0.025 µg/mL (≈ 0.0737 µM) and an MIC (Human rhinovirus sp. [34]) of 0.009 µg/mL (≈ 0.0265 µM). For the same compound, the MIC (Human rhinovirus sp. [35]) was 0.019 µg/mL (≈ 0.056 µM), the MIC (Human rhinovirus sp. [36]) was 0.033 µg/mL (≈ 0.0972 µM) and the MIC (Human rhinovirus sp. [37]) was 0.031 µg/mL (≈ 0.0913 µM). The MIC50 (Human rhinovirus sp. [1]) was 0.11 µM (≈ 0.0373 µg/mL), the MIC (Human rhinovirus sp. [38]) was 0.007 µg/mL (≈ 0.0206 µM) and the MIC (Human rhinovirus sp. [39]) was 0.033 µg/mL (≈ 0.0972 µM). For the same compound, the MIC (Human rhinovirus sp. [40]) was 0.009 µg/mL (≈ 0.0265 µM), the MIC (Human rhinovirus sp. [41]) was 0.003 µg/mL (≈ 0.00884 µM) and the MIC (Human rhinovirus sp. [42]) was 0.139 µg/mL (≈ 0.41 µM). It also gave an MIC (Human rhinovirus sp. [43]) of 0.006 µg/mL (≈ 0.0177 µM), an MIC (Human rhinovirus sp. [44]) of 0.035 µg/mL (≈ 0.103 µM) and an MIC (Human rhinovirus sp. [45]) of 0.012 µg/mL (≈ 0.0354 µM). The MIC (Human rhinovirus sp. [46]) was 0.037 µg/mL (≈ 0.109 µM), the MIC (Human rhinovirus sp. [47]) was 0.031 µg/mL (≈ 0.0913 µM) and the MIC (Human rhinovirus sp. [48]) was 0.042 µg/mL (≈ 0.124 µM). It also gave an MIC (Human rhinovirus sp. [49]) of 0.492 µg/mL (≈ 1.45 µM), an MIC (Human rhinovirus sp. [50]) of 0.009 µg/mL (≈ 0.0265 µM) and an MIC (Human rhinovirus sp. [51]) of 0.006 µg/mL (≈ 0.0177 µM). It also gave an MIC (Human rhinovirus sp. [52]) of 0.009 µg/mL (≈ 0.0265 µM), an MIC (Human rhinovirus sp. [53]) of 0.077 µg/mL (≈ 0.227 µM) and an MIC (Human rhinovirus sp. [54]) of 0.12 µg/mL (≈ 0.354 µM). It also gave an MIC (Human rhinovirus sp. [55]) of 0.018 µg/mL (≈ 0.053 µM), an MIC (Human rhinovirus sp. [56]) of 0.161 µg/mL (≈ 0.474 µM) and an MIC (Human rhinovirus sp. [57]) of 0.03 µg/mL (≈ 0.0884 µM). The MIC (Human rhinovirus sp. [58]) was 0.072 µg/mL (≈ 0.212 µM), the MIC (Human rhinovirus sp. [59]) was 0.154 µg/mL (≈ 0.454 µM) and the MIC (Human rhinovirus sp. [60]) was 0.078 µg/mL (≈ 0.23 µM). For the same compound, the MIC (Human rhinovirus sp. [61]) was 0.889 µg/mL (≈ 2.62 µM), the MIC (Human rhinovirus sp. [62]) was 0.03 µg/mL (≈ 0.0884 µM) and the MIC (Human rhinovirus sp. [63]) was 0.02 µg/mL (≈ 0.0589 µM). It also gave an MIC (Human rhinovirus sp. [64]) of 0.155 µg/mL (≈ 0.457 µM) and an MIC (Human rhinovirus sp. [65]) of 0.04 µg/mL (≈ 0.118 µM).

An MIC50 (Human rhinovirus sp. [1]) of 0.26 µM (≈ 0.0901 µg/mL) was found for `Cc1cc(CCCOc2c(C)cc(-c3ccc(C#N)cc3)cc2C)on1` in this work.

— ChEMBL document CHEMBL1128473, “[(Biaryloxy)alkyl]isoxazoles: picornavirus inhibitors” (J Med Chem, 1995)
